Reference: ChEMBL document CHEMBL1156470, “Inhibition of the activation of multiple serine proteases with a cathepsin C inhibitor requires sustained exposure to prevent pro-enzyme processing” (J Biol Chem, 2007)
Non-standard residues stand in square brackets, D forms with d. Residues, ends and D or L forms follow the SMILES beside them. *: point of attachment. Phe(4-I) = N[C@@H](Cc1ccc(I)cc1)C(=O)O; CHN2 = [N-]=[N+]=C*

Tests used:
Neutrophil elastase [1] = target: T1, Neutrophil elastase (Mus musculus, UniProt Q3UP87); test: Inhibition of neutrophil elastase activation in beta-estradiol differentiated mouse EcoM-G cells after 24 hrs; assay type: cell-based
T1 sequence (Q3UP87 whole entry): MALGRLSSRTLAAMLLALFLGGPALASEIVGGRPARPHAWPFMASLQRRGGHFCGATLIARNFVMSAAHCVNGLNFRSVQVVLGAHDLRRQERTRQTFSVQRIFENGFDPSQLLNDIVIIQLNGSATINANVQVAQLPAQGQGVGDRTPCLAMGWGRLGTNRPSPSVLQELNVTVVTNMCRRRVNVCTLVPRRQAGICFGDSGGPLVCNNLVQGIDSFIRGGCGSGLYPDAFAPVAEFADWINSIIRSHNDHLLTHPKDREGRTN
Method in brief: (§1)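 EcoM-G cells (cultures <3 months old) washed and seeded at 0.5×10^6 cells/ml without β-estradiol. After 24 h, compound added in Me₂SO (final 0.5%), then cells differentiated a further 24 h, harvested and lysed. NE assayed with 400 μM MeOSuc-AAPV-AMC, CG with 1 mM Suc-AAPF-pNA (405 nm, 5 min), Pr-3 with 10 μM internally quenched substrate (ex 328/em 393 nm), all from the same lysates. IC50 from four-parameter Hill fit.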

Dipeptidyl peptidase 1 = Dipeptidyl peptidase 1 (Homo sapiens, UniProt P53634); test: Inhibition of human recombinant cathepsin C after 10 mins
Dipeptidyl peptidase 1, sequence (P53634 25-134 limits assumed): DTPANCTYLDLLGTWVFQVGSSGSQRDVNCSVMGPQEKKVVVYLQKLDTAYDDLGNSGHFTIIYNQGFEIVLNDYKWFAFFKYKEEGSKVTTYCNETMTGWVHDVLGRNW
Dipeptidyl peptidase 1, sequence (P53634 231-394 limits assumed): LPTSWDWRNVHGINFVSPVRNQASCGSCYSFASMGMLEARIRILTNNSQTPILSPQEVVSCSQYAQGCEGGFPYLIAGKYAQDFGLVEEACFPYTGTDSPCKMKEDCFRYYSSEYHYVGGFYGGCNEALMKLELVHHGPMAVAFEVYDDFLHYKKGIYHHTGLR
Dipeptidyl peptidase 1, sequence (P53634 395-463 limits assumed): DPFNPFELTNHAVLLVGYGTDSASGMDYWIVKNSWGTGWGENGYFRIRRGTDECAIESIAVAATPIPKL
Method in brief: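 Recombinant human cathepsin C at 1 nM in 25 mM MES pH 6.0, 50 mM NaCl, 5 mM DTT, with 50 μM Gly-Arg-AMC (twice Km). Enzyme preincubated with inhibitor 10 min, then substrate added, at room temperature. Fluorogenic AMC release.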

Cathepsin G [2] = target: T2, Cathepsin G (Mus musculus, UniProt P28293); test: Inhibition of cathepsin G activation in beta-estradiol differentiated mouse EcoM-G cells after 24 hrs; assay type: cell-based; method in brief: as §1
T2 sequence (P28293 whole entry): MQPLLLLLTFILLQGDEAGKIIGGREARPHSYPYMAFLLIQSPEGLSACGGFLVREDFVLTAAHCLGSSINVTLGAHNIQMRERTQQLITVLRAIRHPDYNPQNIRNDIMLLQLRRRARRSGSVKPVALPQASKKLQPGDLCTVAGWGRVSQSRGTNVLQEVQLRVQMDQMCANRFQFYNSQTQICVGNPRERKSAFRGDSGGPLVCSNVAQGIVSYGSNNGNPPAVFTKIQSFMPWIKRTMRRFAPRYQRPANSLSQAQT

Procathepsin L = Procathepsin L (Homo sapiens, UniProt P07711); test: Inhibition of human recombinant cathepsin L after 10 mins
Procathepsin L, sequence (P07711 whole entry): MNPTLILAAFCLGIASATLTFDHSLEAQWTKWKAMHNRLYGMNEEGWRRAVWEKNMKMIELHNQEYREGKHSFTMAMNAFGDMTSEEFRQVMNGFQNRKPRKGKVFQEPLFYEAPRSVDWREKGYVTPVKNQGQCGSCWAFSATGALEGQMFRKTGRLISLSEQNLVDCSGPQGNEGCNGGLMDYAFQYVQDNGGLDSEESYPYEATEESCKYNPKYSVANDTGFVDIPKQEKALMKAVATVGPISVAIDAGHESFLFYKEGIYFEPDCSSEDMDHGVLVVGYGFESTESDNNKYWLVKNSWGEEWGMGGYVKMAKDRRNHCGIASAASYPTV

U-937 = test: Cytotoxicity against human U937 cells at 30 uM after 72 hrs annexin-V propidium iodide method; assay type: functional
Method in brief: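 U937 plated at 0.4×10^6 cells/ml, compound in Me₂SO (final 0.5%). Cells harvested and re-seeded every 24 h in medium with freshly added inhibitor, for 72 h. Viability by annexin V-FITC/propidium iodide two-colour flow cytometry; cells negative for both stains counted viable.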

Cathepsin G [3] = target: T3, Cathepsin G (Homo sapiens, UniProt P08311); test: Blockade of cathepsin G processing in human U937 cells by densitometry; assay type: cell-based, U-937
T3 sequence (P08311 whole entry): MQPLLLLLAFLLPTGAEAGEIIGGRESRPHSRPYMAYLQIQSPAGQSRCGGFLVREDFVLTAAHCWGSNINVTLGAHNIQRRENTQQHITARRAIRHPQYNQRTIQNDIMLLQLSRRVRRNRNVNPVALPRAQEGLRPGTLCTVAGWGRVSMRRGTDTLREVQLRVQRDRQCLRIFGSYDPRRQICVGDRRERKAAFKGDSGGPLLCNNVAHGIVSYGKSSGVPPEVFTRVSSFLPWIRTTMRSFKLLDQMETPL
Method in brief: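 U937 cells washed, plated at 2×10^6 cells/ml in methionine/glutamine-free RPMI, inhibitor or 0.5% Me₂SO added during 30 min starvation, pulsed with [³⁵S]methionine (10 μCi/ml) 30 min, re-seeded in complete medium with inhibitor and chased 3 h. Lysates bound to aprotinin-agarose 1 h at room temperature, SDS-PAGE and fluorography. CG band quantitated by densitometry as % inhibition vs vehicle.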

Pro-cathepsin H = target: T4, Pro-cathepsin H (Homo sapiens, UniProt P09668); test: Inhibition of human recombinant cathepsin H after 10 mins
T4 sequence (P09668 whole entry): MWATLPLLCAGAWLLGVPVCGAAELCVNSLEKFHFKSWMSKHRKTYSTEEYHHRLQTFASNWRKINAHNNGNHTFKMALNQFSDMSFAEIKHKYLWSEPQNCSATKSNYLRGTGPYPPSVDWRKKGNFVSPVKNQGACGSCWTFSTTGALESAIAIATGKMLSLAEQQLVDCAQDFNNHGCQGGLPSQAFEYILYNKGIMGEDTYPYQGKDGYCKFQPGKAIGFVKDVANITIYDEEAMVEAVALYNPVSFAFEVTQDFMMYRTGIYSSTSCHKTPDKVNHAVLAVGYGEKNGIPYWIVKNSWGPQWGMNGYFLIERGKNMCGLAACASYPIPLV

Neutrophil elastase [4] = target: T5, Neutrophil elastase (Homo sapiens, UniProt P08246); test: Blockade of neutrophil elastase processing in human U937 cells after 7 days by fluorogenic substrate cleavage assay; assay type: cell-based, U-937
T5 sequence (P08246 whole entry): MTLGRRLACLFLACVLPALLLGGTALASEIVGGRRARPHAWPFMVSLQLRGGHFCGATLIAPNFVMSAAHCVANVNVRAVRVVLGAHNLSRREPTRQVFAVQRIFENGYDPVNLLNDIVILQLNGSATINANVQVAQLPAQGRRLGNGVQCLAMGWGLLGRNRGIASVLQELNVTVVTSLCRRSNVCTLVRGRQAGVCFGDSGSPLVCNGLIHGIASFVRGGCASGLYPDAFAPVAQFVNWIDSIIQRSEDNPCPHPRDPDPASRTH
Method in brief: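 U937 seeded at 1×10^5 cells/ml with vehicle or inhibitor, passaged and diluted 10-fold into fresh medium with compound on days 3 and 5, harvested day 7. Cells washed and lysed in 20 mM Tris pH 7.5, 100 mM NaCl, 0.2% NP-40. NE rate measured with 400 μM MeOSuc-AAPV-AMC (ex 370/em 450 nm, 10 min). % inhibition vs vehicle, four wells per point.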

Cathepsin B = Cathepsin B (Homo sapiens, UniProt P07858); test: Inhibition of human recombinant cathepsin B after 10 mins
Cathepsin S = Cathepsin S (Homo sapiens, UniProt P25774); test: Inhibition of human recombinant cathepsin S after 10 mins
Cathepsin S, sequence (P25774 whole entry): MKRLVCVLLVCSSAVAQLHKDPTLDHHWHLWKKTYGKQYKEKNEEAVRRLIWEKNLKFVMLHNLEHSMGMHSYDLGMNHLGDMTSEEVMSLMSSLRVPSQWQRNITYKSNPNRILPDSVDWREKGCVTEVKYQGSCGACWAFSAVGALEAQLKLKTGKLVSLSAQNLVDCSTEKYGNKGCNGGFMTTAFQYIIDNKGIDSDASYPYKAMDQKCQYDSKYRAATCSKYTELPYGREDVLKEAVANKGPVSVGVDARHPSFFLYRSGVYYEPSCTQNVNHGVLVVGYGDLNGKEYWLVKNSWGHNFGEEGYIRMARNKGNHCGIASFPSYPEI

Myeloblastin [5] = target: T6, Myeloblastin (Mus musculus, UniProt Q61096); test: Inhibition of proteinase-3 activation in beta-estradiol differentiated mouse EcoM-G cells after 24 hrs; assay type: cell-based; method in brief: as §1
T6 sequence (Q61096 whole entry): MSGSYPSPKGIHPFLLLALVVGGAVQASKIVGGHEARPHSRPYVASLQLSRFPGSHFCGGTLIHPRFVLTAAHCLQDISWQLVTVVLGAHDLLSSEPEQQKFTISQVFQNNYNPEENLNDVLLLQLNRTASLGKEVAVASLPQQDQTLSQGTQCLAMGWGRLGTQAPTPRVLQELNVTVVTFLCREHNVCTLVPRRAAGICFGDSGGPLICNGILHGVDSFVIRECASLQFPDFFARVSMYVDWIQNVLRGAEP

Myeloblastin [6] = target: T7, Myeloblastin (Homo sapiens, UniProt P24158); test: Inhibition of proteinase-3 in human U937 cells; assay type: cell-based, U-937
T7 sequence (P24158 whole entry): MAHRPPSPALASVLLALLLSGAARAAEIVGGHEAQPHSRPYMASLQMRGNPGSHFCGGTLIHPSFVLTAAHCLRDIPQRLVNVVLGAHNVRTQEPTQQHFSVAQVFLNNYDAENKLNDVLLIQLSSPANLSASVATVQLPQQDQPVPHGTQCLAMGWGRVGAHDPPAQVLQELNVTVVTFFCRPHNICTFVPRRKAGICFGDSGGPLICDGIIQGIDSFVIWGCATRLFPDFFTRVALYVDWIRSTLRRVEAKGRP

[7] = target: Neutrophil elastase (Mus musculus) (UniProt Q3UP87); test: Inhibition of neutrophil elastase in mouse EcoM-G cells
Cathepsin G [8] = target: T3, Cathepsin G; test: Inhibition of cathepsin G in human U937 cells; assay type: cell-based, U-937

SMILES | IC50 (Neutrophil elastase [1]) [µM] | IC50 (Dipeptidyl peptidase 1) [µM] | IC50 (Cathepsin G [2]) [µM] | IC50 (Procathepsin L) [µM] | IC50 (Cathepsin G [3]) [µM] | IC50 (Pro-cathepsin H) [µM] | IC50 (Neutrophil elastase [4]) [µM] | IC50 (Cathepsin B) [µM] | IC50 (Cathepsin S) [µM] | IC50 (Myeloblastin [5]) [µM] | IC50 (Myeloblastin [6]) [µM] | IC50 [7] [µM] | IC50 (Cathepsin G [8]) [µM] | Activity (U-937) [%]
N#C[C@]1(NC(=O)C(N)Cc2cncs2)C[C@H]1c1ccccc1 (stereo partly specified) | 7.93 | 0.79 | > 50 |  |  |  |  |  |  |  |  |  |  | 
N#[N+][CH-]C(=O)[C@H](Cc1ccccc1)NC(=O)CN |  | 0.051 |  | 25.5 |  | 29 |  | > 30 |  |  |  |  |  | 
CC(C)C[C@H](NC(=O)[C@H]1O[C@@H]1C(=O)O)C(=O)NCCCCN=C(N)N [E-64] |  | 0.77 |  | 0.013 |  | 0.19 |  | 0.01 | 0.007 |  |  |  |  | 

Now from value to compound, other results behind:

IC50 (Neutrophil elastase [1]) [µM] | IC50 (Dipeptidyl peptidase 1) [µM] | IC50 (Cathepsin G [2]) [µM] | IC50 (Procathepsin L) [µM] | IC50 (Cathepsin G [3]) [µM] | IC50 (Pro-cathepsin H) [µM] | IC50 (Neutrophil elastase [4]) [µM] | IC50 (Cathepsin B) [µM] | IC50 (Cathepsin S) [µM] | IC50 (Myeloblastin [5]) [µM] | IC50 (Myeloblastin [6]) [µM] | IC50 [7] [µM] | IC50 (Cathepsin G [8]) [µM] | SMILES | Activity (U-937) [%]
> 50 | > 30 | > 50 | > 50 | > 50 | > 50 | > 30 | > 50 | > 50 | > 50 |  |  |  | N#C[C@]1(NC(=O)C(N)Cc2cccs2)C[C@H]1c1ccccc1.O=C(O)C(F)(F)F (single isomer, unassigned) | 98
 | 0.45 |  | 0.01 |  |  |  | 0.065 | 0.009 |  |  |  |  | CCC[C@H](NC(=O)C(CC(C)C)NC(=O)c1ccc(-c2ccc(I)cc2)cc1)C(=O)[CH-][N+]#N (stereo partly specified) | 
25.5 | > 10 | 39.8 |  |  |  |  | 1.36 | 0.001 | 21.2 |  |  |  | CC(C)C[C@@H](NC(=O)N1CCOCC1)C(=O)N[C@@H](/C=C/S(=O)(=O)c1ccccc1)CCc1ccccc1 | 
 | 0.001 |  | 29.5 |  | 9.8 |  | 2.94 | > 50 |  | > 50 | > 50 | > 50 | [N-]=[N+]=CC(=O)[C@H](Cc1ccc(I)cc1)NC(=O)CN (H-Gly-[Phe(4-I)]-CHN2) | 
